Activity calls are given as the source filed them. The calls are words filed in the database; no cut-off is given here.
How the values were obtained:
K562 [1] = assay: Growth inhibition of human K562 cells after 72 hrs by Calcein AM dye based fluorescence assay; type: functional; conditions: K562, 72 h
Summary of the method: (§1)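 Cells in DMEM with 10% FBS at 37 °C, 5% CO2, treated in triplicate with six doses for 72 h. Calcein AM was added for 1 h and live-cell fluorescence read at 485/538 nm. GI50 was taken from dose-response curves.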

MCF7 [2] = assay: Growth inhibition of human MCF7 cells after 72 hrs by Calcein AM dye based fluorescence assay; type: functional; conditions: MCF7, 72 h; summary of the method: as §1
[3] = target: Cyclin-dependent kinase 1 (Homo sapiens) (UniProt P06493); assay: Inhibition of CDK1 (unknown origin)
K562 [4] = assay: Cell cycle arrest in human K562 cells assessed as accumulation at G1 phase at 10 uM after 24 hrs by propidium iodide staining-based flow cytometric analysis (reference value: 34.6%); type: functional
K562 [5] = assay: Cell cycle arrest in human K562 cells assessed as accumulation at G2/M phase at 10 uM after 24 hrs by propidium iodide staining-based flow cytometric analysis (reference value: 15%); type: functional
MCF7 [6] = assay: Cell cycle arrest in human MCF7 cells assessed as accumulation at S phase at 10 uM after 24 hrs by propidium iodide staining-based flow cytometric analysis (reference value: 34.1%); type: functional
Summary of the method: (§2)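 MCF-7 cells in DMEM with 10% FBS and penicillin/streptomycin at 37 °C, 5% CO2. Asynchronous cells were treated 24 h, PBS-washed, trypsinized and quenched with 0.1% trypsin inhibitor. Staining used 5× citrate/IGEPAL/spermine/Tris buffer (pH 7.6) with 50 μg/mL propidium iodide. DNA content was read by 488 nm flow cytometry and cell-cycle phases modelled.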

MCF7 [7] = assay: Cell cycle arrest in human MCF7 cells assessed as accumulation at sub G1 phase at 10 uM after 24 hrs by propidium iodide staining-based flow cytometric analysis (reference value: 7.1%); type: functional; summary of the method: as §2
MCF7 [8] = assay: Cell cycle arrest in human MCF7 cells assessed as accumulation at G1 phase at 10 uM after 24 hrs by propidium iodide staining-based flow cytometric analysis (reference value: 60.7%); type: functional; summary of the method: as §2
MCF7 [9] = assay: Cell cycle arrest in human MCF7 cells assessed as accumulation at G2/M phase at 10 uM after 24 hrs by propidium iodide staining-based flow cytometric analysis (reference value: 5.3%); type: functional; summary of the method: as §2
K562 [10] = assay: Cell cycle arrest in human K562 cells assessed as accumulation at sub G1 phase at 10 uM after 24 hrs by propidium iodide staining-based flow cytometric analysis (reference value: 15%); type: functional
K562 [11] = assay: Cell cycle arrest in human K562 cells assessed as accumulation at S phase at 10 uM after 24 hrs by propidium iodide staining-based flow cytometric analysis (reference value: 50.3%); type: functional
K562 [12] = assay: Cell cycle arrest in human K562 cells assessed as accumulation at G2/M phase at 83 nM after 24 hrs by propidium iodide staining-based flow cytometric analysis (reference value: 15%); type: functional
MCF7 [13] = assay: Cell cycle arrest in human MCF7 cells assessed as accumulation at G2/M phase at 83 nM after 24 hrs by propidium iodide staining-based flow cytometric analysis (reference value: 5.3%); type: functional; summary of the method: as §2
MCF7 [14] = assay: Cell cycle arrest in human MCF7 cells assessed as accumulation at G1 phase at 83 nM after 24 hrs by propidium iodide staining-based flow cytometric analysis (reference value: 60.7%); type: functional; summary of the method: as §2
MCF7 [15] = assay: Cell cycle arrest in human MCF7 cells assessed as accumulation at sub G1 phase at 83 nM after 24 hrs by propidium iodide staining-based flow cytometric analysis (reference value: 7.1%); type: functional; summary of the method: as §2
K562 [16] = assay: Cell cycle arrest in human K562 cells assessed as accumulation at S phase at 83 nM after 24 hrs by propidium iodide staining-based flow cytometric analysis (reference value: 50.3%); type: functional
K562 [17] = assay: Cell cycle arrest in human K562 cells assessed as accumulation at G2/M phase assessed as accumulation of histone H3 phosphorylation at serine 10 residues at 40 ng/ml uM after 24 hrs by propidium iodide staining-based flow cytometric analysis (reference value: 2.2%); type: functional
MCF7 [18] = assay: Cell cycle arrest in human MCF7 cells assessed as accumulation at S phase at 83 nM after 24 hrs by propidium iodide staining-based flow cytometric analysis (reference value: 34.1%); type: functional; summary of the method: as §2
K562 [19] = assay: Cell cycle arrest in human K562 cells assessed as accumulation at sub G1 phase at 83 nM after 24 hrs by propidium iodide staining-based flow cytometric analysis (reference value: 15%); type: functional
K562 [20] = assay: Cell cycle arrest in human K562 cells assessed as accumulation at G1 phase at 83 nM after 24 hrs by propidium iodide staining-based flow cytometric analysis (reference value: 34.6%); type: functional
MCF7 [21] = assay: Cell cycle arrest in human MCF7 cells assessed as accumulation at S phase at 0.25 uM after 24 hrs by propidium iodide staining-based flow cytometric analysis (reference value: 34.1%); type: functional; summary of the method: as §2
K562 [22] = assay: Cell cycle arrest in human K562 cells assessed as accumulation at G2/M phase at 0.25 uM after 24 hrs by propidium iodide staining-based flow cytometric analysis (reference value: 15%); type: functional
MCF7 [23] = assay: Cell cycle arrest in human MCF7 cells assessed as accumulation at G1 phase at 0.25 uM after 24 hrs by propidium iodide staining-based flow cytometric analysis (reference value: 60.7%); type: functional; summary of the method: as §2
K562 [24] = assay: Cell cycle arrest in human K562 cells assessed as accumulation at S phase at 0.25 uM after 24 hrs by propidium iodide staining-based flow cytometric analysis (reference value: 50.3%); type: functional
MCF7 [25] = assay: Cell cycle arrest in human MCF7 cells assessed as accumulation at G2/M phase at 0.25 uM after 24 hrs by propidium iodide staining-based flow cytometric analysis (reference value: 5.3%); type: functional; summary of the method: as §2
K562 [26] = assay: Cell cycle arrest in human K562 cells assessed as accumulation at sub G1 phase at 0.25 uM after 24 hrs by propidium iodide staining-based flow cytometric analysis (reference value: 15%); type: functional
MCF7 [27] = assay: Cell cycle arrest in human MCF7 cells assessed as accumulation at sub G1 phase at 0.25 uM after 24 hrs by propidium iodide staining-based flow cytometric analysis (reference value: 7.1%); type: functional; summary of the method: as §2
K562 [28] = assay: Cell cycle arrest in human K562 cells assessed as accumulation at G1 phase at 0.25 uM after 24 hrs by propidium iodide staining-based flow cytometric analysis (reference value: 34.6%); type: functional

Chain of Cyclin-dependent kinase 1 (Homo sapiens) (P06493 whole entry, looked up): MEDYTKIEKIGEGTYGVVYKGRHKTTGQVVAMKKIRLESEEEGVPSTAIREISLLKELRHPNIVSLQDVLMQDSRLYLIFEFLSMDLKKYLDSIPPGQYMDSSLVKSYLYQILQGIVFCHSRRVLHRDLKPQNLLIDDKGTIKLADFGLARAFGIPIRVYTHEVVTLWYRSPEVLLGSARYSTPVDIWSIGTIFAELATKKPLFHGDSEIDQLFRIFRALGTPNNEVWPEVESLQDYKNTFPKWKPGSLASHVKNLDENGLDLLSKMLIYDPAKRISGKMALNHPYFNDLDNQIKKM

| Compound | GI50 (K562 [1]) [µM] | GI50 (MCF7 [2]) [µM] | inhibition [3] | Activity (K562 [4]) [%] | Activity (K562 [5]) [%] | Activity (MCF7 [6]) [%] | Activity (MCF7 [7]) [%] | Activity (MCF7 [8]) [%] | Activity (MCF7 [9]) [%] | Activity (K562 [10]) [%] | Activity (K562 [11]) [%] | further results |
| --- | --- | --- | --- | --- | --- | --- | --- | --- | --- | --- | --- | --- |
| OCCc1cc2nn(-c3ccccc3)cc2cn1 | > 100 | > 100 | inactive |  |  |  |  |  |  |  |  |  |
| CCCCc1cc2nn(-c3ccccc3)cc2c(C(C)C)n1 | 12.9 | 33.3 | inactive | 26.7 | 29 | 24.5 | 7.8 | 66.1 | 9.4 | 47.1 | 44.2 |  |
| Cc1nccc2nn(-c3ccccc3)cc12 | > 100 | > 100 | inactive |  |  |  |  |  |  |  |  |  |
| COC(=O)Nc1nc2cc(C(=O)c3cccs3)ccc2[nH]1 [NOCODAZOLE] |  |  |  |  |  |  |  |  |  |  |  | Activity (K562 [12]): 69.7%; Activity (MCF7 [13]): 35.7%; Activity (MCF7 [14]): 14.4%; Activity (MCF7 [15]): 32.1%; Activity (K562 [16]): 26.8%; Activity (K562 [17]): 33.2%; Activity (MCF7 [18]): 49.9%; Activity (K562 [19]): 49.4%; Activity (K562 [20]): 3.6% |
| CC(=O)c1c(C)c2cnc(Nc3ccc(N4CCNCC4)cn3)nc2n(C2CCCC2)c1=O [PALBOCICLIB] |  |  |  |  |  |  |  |  |  |  |  | Activity (MCF7 [21]): 5.5%; Activity (K562 [22]): 15.9%; Activity (MCF7 [23]): 90%; Activity (K562 [24]): 30.1%; Activity (MCF7 [25]): 4.6%; Activity (K562 [26]): 35%; Activity (MCF7 [27]): 7.5%; Activity (K562 [28]): 54% |
| Cc1nc(CCO)cc2nn(-c3ccccc3)cc12 | > 100 | > 100 | inactive |  |  |  |  |  |  |  |  |  |
| Cc1nc(-c2ccccc2)cc2nn(-c3ccccc3)cc12 | 6.3 | 11 | inactive | 13.7 | 50.2 | 20.5 | 11.9 | 65.5 | 14.1 | 46.2 | 36.1 |  |
| c1ccc(-c2cc3nn(-c4ccccc4)cc3cn2)cc1 | 3.4 | 4.8 | inactive | 19.8 | 74.7 | 26.2 | 14.3 | 56.8 | 17 | 43 | 5.5 |  |

Further lines, with some results ahead:

| GI50 (K562 [1]) [µM] | GI50 (MCF7 [2]) [µM] | inhibition [3] | Compound | Activity (K562 [4]) [%] | Activity (K562 [5]) [%] | Activity (MCF7 [6]) [%] | Activity (MCF7 [7]) [%] | Activity (MCF7 [8]) [%] | Activity (MCF7 [9]) [%] | Activity (K562 [10]) [%] | Activity (K562 [11]) [%] | further results |
| --- | --- | --- | --- | --- | --- | --- | --- | --- | --- | --- | --- | --- |
| 8.5 | 11.1 | inactive | CCCCc1cc2nn(-c3ccccc3)cc2c(C)n1 | 28.2 | 41.4 | 24 | 19.3 | 48.5 | 27.5 | 40.8 | 30.5 |  |
| > 100 | > 100 | inactive | c1ccc(-n2cc3cnccc3n2)cc1 |  |  |  |  |  |  |  |  |  |
| 8.3 | 9.8 | inactive | c1ccc(-n2cc3cnc(-c4ccsc4)cc3n2)cc1 | 21.7 | 41.1 | 29.1 | 24.2 | 39.5 | 31.4 | 34.2 | 37.3 |  |
| 36.8 | 91 | inactive | CC(C)c1nc(-c2ccccc2)cc2nn(-c3ccccc3)cc12 | 35.1 | 18.3 | 30.6 | 6.7 | 62.6 | 6.9 | 21.3 | 46.6 |  |
| 10 | 22.2 | inactive | Cc1nc(-c2ccsc2)cc2nn(-c3ccccc3)cc12 | 26.2 | 44.6 | 31.2 | 22.7 | 37.2 | 31.6 | 45.7 | 29.2 |  |
| 6.7 | 13.3 | inactive | CCCCc1cc2nn(-c3ccccc3)cc2cn1 | 24.8 | 62.3 | 30.3 | 31.1 | 36 | 33.7 | 37.7 | 12.8 |  |
| 60.5 | 69.3 | inactive | c1ccc(-n2cc3cnc(C4CC4)cc3n2)cc1 | 32.3 | 15.5 | 29.4 | 7.5 | 64.7 | 5.9 | 19.6 | 52.2 |  |
| > 100 | 98.8 | inactive | CC(C)c1nccc2nn(-c3ccccc3)cc12 |  |  |  |  |  |  |  |  |  |
| > 100 | > 100 | inactive | Cn1cc2cnc(-c3ccccc3)cc2n1 |  |  |  |  |  |  |  |  |  |
| 6.9 | 17 | inactive | CCCCCc1cc2nn(-c3ccccc3)cc2c(C)n1 | 21.8 | 49.9 | 18.1 | 31.1 | 50.2 | 31.7 | 28.3 | 28.3 |  |
| 25.9 | 63.5 | inactive | Cc1nc(C2CC2)cc2nn(-c3ccccc3)cc12 | 34.7 | 19.6 | 30.2 | 9 | 63.6 | 6.3 | 15.3 | 45.8 |  |
